Calls of active or inactive are those of the source. The rule behind the calls is not given here.

In data set [1] the test system is Mammalian orthoreovirus 1. As to the kind of experiment: Antiviral activity against Reovirus type-1 ATCC VR-214 infected in BHK cells assessed as protection against virus-induced cytopathogenicity after 3 to 4 days by MTT assay. The class given is functional, cell-based. Conditions: Mammalian orthoreovirus 1, ATCC VR-214, BHK. The gist of the method: (§1)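 Cells seeded in 96-well plates (BHK 5x10^4, MDBK 3x10^4 cells/well), grown overnight to confluence, infected at m.o.i. 0.01 (BHK for Reo-1, MDBK for BVDV); serial compound dilutions in maintenance medium with 0.5% inactivated FBS added after 1 h; viability by MTT after 3–4 days at 37°C; EC50 for 50% protection by linear regression.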

For data set [2], the system named is Vesicular stomatitis virus. As to the kind of experiment: Antiviral activity against Vesicular stomatitis virus ATCC VR 1540 infected in African green monkey Vero 76 cells assessed as reduction of virus-plaque formation after 2 days by crystal violet staining. The following applies: ATCC VR 1540, Vero, 48 h. The class given is functional, organism-based.
Data set [3] has as its system Human immunodeficiency virus 1. As to the kind of experiment: Antiviral activity against HIV1 3B infected in human MT4 cells assessed as protection against virus-induced cytopathogenicity by MTT assay. The class given is functional, organism-based. Conditions: Human immunodeficiency virus 1, 3B.
The subject of data set [4] is Pseudomonas aeruginosa. As to the kind of experiment: Antimicrobial activity against Pseudomonas aeruginosa ATCC 15442 after 18 hrs by twofold serial microdilution method. The class given is functional, organism-based.
Data set [5] relates to Escherichia coli. Nature of the data set: Antimicrobial activity against Escherichia coli ATCC 25922 after 18 hrs by twofold serial microdilution method. The format is functional, organism-based.
Data set [6] relates to Escherichia coli. Nature of the data set: Antimicrobial activity against Escherichia coli NCTC 8196 after 18 hrs by twofold serial microdilution method. The format is functional, organism-based.
In data set [7] the test system is Bordetella bronchiseptica. As to the kind of experiment: Antimicrobial activity against Bordetella bronchiseptica ATCC 4617 after 18 hrs by twofold serial microdilution method. The format is functional, organism-based.
The test system of data set [8] is Coxsackievirus B5. As to the kind of experiment: Antiviral activity against Human coxsackievirus B5 ATCC VR-29 infected in African green monkey Vero 76 cells assessed as reduction of virus-plaque formation after 3 days by crystal violet staining. The class given is functional, organism-based. Conditions: Enterovirus B, ATCC VR-29, Vero, 72 h. In a few lines:
(§2)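 Plaque reduction: Vero-76 at 2x10^5 cells/well grown to confluent monolayers, infected 2 h at 50–100 PFU/well; after removing unadsorbed virus, overlay of D-MEM, 1% inactivated FBS, 0.75% methylcellulose with or without serial compound dilutions; 3 days at 37°C, fixed and stained with crystal violet in 50% ethanol, plaques counted; EC50 by linear regression.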

The test system of data set [9] is Human alphaherpesvirus 1. Nature of the data set: Antiviral activity against Human herpesvirus 1 KOS ATCC VR-1493 infected in African green monkey Vero 76 cells assessed as reduction of virus-plaque formation after 3 days by crystal violet staining. The format is functional, organism-based. Conditions: Human alphaherpesvirus 1, KOS ATCC VR1493, Vero, 72 h. The gist of the method:
as §2

The test system of data set [10] is Candida albicans. As to the kind of experiment: Antimicrobial activity against Candida albicans ATCC 90028 after 24 hrs by twofold serial microdilution method. The class given is functional, organism-based.
Data set [11] in a line: Cytotoxicity against African green monkey Vero 76 cells assessed as cell viability after 48 to 96 hrs by crystal violet staining. The format is cell-based. The following applies: chlorocebus sabaeus.
Data set [12] relates to Escherichia coli. Nature of the data set: Antimicrobial activity against Escherichia coli ATCC 10538 after 18 hrs by twofold serial microdilution method. The class given is functional, organism-based.
In data set [13] the test system is Pseudomonas aeruginosa. Nature of the data set: Antimicrobial activity against Pseudomonas aeruginosa NCTC 6749 after 18 hrs by twofold serial microdilution method. The format is functional, organism-based.
Data set [14] is described as follows: Cytotoxicity against BHK cells assessed as cell viability after 48 to 96 hrs by MTT assay. The class given is cell-based, Mesocricetus auratus. Conditions: hamster.
Data set [15] has as its system Candida parapsilosis. As to the kind of experiment: Antimicrobial activity against Candida parapsilosis ATCC 22019 after 24 hrs by twofold serial microdilution method. The class given is functional, organism-based.
The nature of data set [16]: Cytotoxicity against bovine MDBK cells assessed as cell viability after 48 to 96 hrs by MTT assay. The format is cell-based, Bos taurus. Conditions: cattle.
Data set [17] relates to Poliovirus 1. Nature of the data set: Antiviral activity against Poliovirus type 1 ATCC VR-1562 infected in African green monkey Vero 76 cells assessed as reduction of virus-plaque formation after 2 days by crystal violet staining. The format is functional, organism-based. The following applies: Enterovirus C, ATCC VR-1562, Vero, 48 h.
Data set [18] can be described thus: Antiviral activity against Bovine viral diarrhea virus 1-NADL ATCC VR-534 infected in MDBK cells assessed as protection against virus-induced cytopathogenicity after 3 to 4 days by MTT assay. The format is functional, cell-based. Conditions: Bovine viral diarrhea virus isolates and strains, ATCC VR-534, MDBK. The gist of the method: as §1
For data set [19], the system named is Candida albicans. Nature of the data set: Antimicrobial activity against Candida albicans ATCC 10231 after 24 hrs by twofold serial microdilution method. The format is functional, organism-based.
The test system of data set [20] is Vaccinia virus. Nature of the data set: Antiviral activity against Human Vaccinia virus ATCC VR-1549 infected in African green monkey Vero 76 cells assessed as reduction of virus-plaque formation after 3 days by crystal violet staining. Conditions: Orthopoxvirus vaccinia, ATCC VR-1549, Vero, 72 h. The class given is functional, organism-based.
A short description of data set [21]: Cytotoxicity against human MT4 cells. The format is cell-based.
In data set [22] the test system is Pseudomonas aeruginosa. As to the kind of experiment: Antimicrobial activity against Pseudomonas aeruginosa ATCC 27863 after 18 hrs by twofold serial microdilution method. The class given is functional, organism-based.
In data set [23] the test system is Yellow fever virus. Nature of the data set: Antiviral activity against Yellow fever virus 17D infected in BHK cells assessed as protection against virus-induced cytopathogenicity after 3 to 4 days by MTT assay. The class given is functional, cell-based.
The subject of data set [24] is Mycobacterium tuberculosis. Nature of the data set: Antimycobacterial activity against Mycobacterium tuberculosis H37Rv ATCC 25618. The format is functional. In a few lines: (§3)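 Classical test-tube successive-dilution method in Youmans' modification of Proskauer and Beck liquid medium with 10% bovine serum. Inoculum came from 14-day cultures. DMSO stock was 10 mg/mL, diluted geometrically in medium. Tubes were incubated at 37 °C. Concentrations tested were 3.1, 6.2, 12.5, 25, 50 and 100 µg/ml. MIC is the minimum concentration inhibiting growth relative to compound-free tubes.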

In data set [25] the test system is Mycobacterium tuberculosis. Nature of the data set: Antimycobacterial activity against drug-sensitive Mycobacterium tuberculosis Spec. 192. The class given is functional. In a few lines: as §3

For the molecule `CCCC[C@H]1CC[C@H](c2ccc(NC(=S)Nc3cccc(C(F)(F)F)c3)cc2)CC1`, the EC50 in data set [1] is more than 9.5 µM; in [2] it was more than 17 µM; in data set [3], more than 22 µM; in data set [8], more than 17 µM; in data set [9], more than 17 µM; in data set [17] it was more than 17 µM. For the same molecule, the EC50 in data set [18] was more than 10 µM; in [20], more than 17 µM; in data set [23], more than 9.5 µM. In addition, the outcome in data set [4], in data set [5], in data set [6], in [7], in data set [10] and in data set [12] was inactive. Moreover, the result in data set [13], in data set [15], in data set [19] and in data set [22] was inactive. Moreover, the cytotoxic concentration (CC50) in data set [11] was found to be 17 µM; in data set [14], 9.5 µM; in [16], 10 µM; in data set [21], 22 µM.
Take `FC(F)(F)c1cccc(NC(=S)Nc2ccccc2Br)c1`: the EC50 was more than 59 µM in data set [1]; more than 50 µM in data set [2]; more than 36 µM in data set [3]; more than 50 µM in data set [8]; more than 50 µM in data set [9]; more than 50 µM in data set [17]. Also, the EC50 was more than 100 µM in [18], more than 50 µM in data set [20] and more than 59 µM in [23]. Further, the outcome in data set [4], in data set [5], in data set [6], in data set [7], in data set [10] and in [12] was inactive. Further, the outcome in data set [13], in data set [15], in data set [19] and in data set [22] was inactive. Moreover, the CC50 in data set [11] is 50 µM; in data set [14], 59 µM; in data set [16], more than 100 µM; in data set [21], 36 µM.
For `CCOC(=O)c1ccc(NC(=S)Nc2cccc(C(F)(F)F)c2)cc1`, the EC50 is more than 50 µM in [1]; more than 71 µM in [2]; more than 23 µM in data set [3]; more than 71 µM in data set [8]; more than 71 µM in data set [9]; more than 71 µM in [17]. In addition, the EC50 in data set [18] is more than 64 µM; in data set [20], more than 71 µM; in [23], more than 50 µM. Moreover, the MIC in data set [24] and in [25] was more than 100 mg/L each time. In addition, the outcome in [4], in data set [5], in data set [6], in data set [7], in [10] and in data set [12] was inactive. Moreover, the result in data set [13], in data set [15], in [19] and in [22] was inactive. Besides, the CC50 in [11] turned out to be 71 µM; in [14], 50 µM; in data set [16], 64 µM; in [21] it was 23 µM.
As for `CC[C@H]1CC[C@H](c2ccc(NC(=S)Nc3cccc(C(F)(F)F)c3)cc2)CC1`, the EC50 is more than 10 µM in data set [1]; more than 10 µM in [2]; more than 39 µM in data set [3]; more than 10 µM in data set [8]; more than 10 µM in data set [9]; more than 10 µM in data set [17]. The values for the EC50 in [18], in data set [20] and in [23] were more than 9 µM, more than 10 µM and more than 10 µM, respectively. The result in [4], in data set [5], in data set [6], in [7], in data set [10] and in data set [12] was inactive. Further, the result in [13], in data set [15], in data set [19] and in data set [22] was inactive. Besides, the CC50 was found to be 10 µM in [11], 10 µM in data set [14], 9 µM in data set [16] and 39 µM in data set [21].
As for `CC(=O)NC(=S)Nc1cccc(C(F)(F)F)c1`, the EC50 in data set [1], in data set [2], in data set [3], in data set [8], in data set [9] and in [17] was more than 100 µM throughout. Also, the EC50 in data set [18], in [20] and in data set [23] was more than 100 µM throughout. Also, the result in data set [4], in data set [5], in data set [6], in [7], in [10] and in data set [12] was inactive. In addition, the result in data set [13], in data set [15], in data set [19] and in data set [22] was inactive. Further, the half-maximal cytotoxic concentration (CC50) in [11], in data set [14], in data set [16] and in data set [21] was more than 100 µM in each case.
As to `FC(F)(F)c1cccc(NC(S)=NCCN2CCOCC2)c1`, the EC50 in data set [1], in [2], in data set [3], in data set [8], in data set [9] and in [17] was more than 100 µM throughout. Further, the EC50 in data set [18], in data set [20] and in [23] was more than 100 µM each time. Further, the outcome in data set [4], in data set [5], in [6], in data set [7], in [10] and in data set [12] was inactive. The outcome in data set [13], in [15], in [19] and in data set [22] was inactive. The CC50 in data set [11], in [14], in data set [16] and in data set [21] was more than 100 µM each time.

The record behind these values is ChEMBL document CHEMBL3616436, “Synthesis, cytotoxicity and antimicrobial activity of thiourea derivatives incorporating 3-(trifluoromethyl)phenyl moiety” (Eur J Med Chem, 2015).
